Measured values taken from ChEMBL document CHEMBL2216748 (J Med Chem, 2012).
pIC50, pKi: −log10 of the molar value. Values belong to the compound of their own block, whether it stands above or below them. Active and inactive are the calls of the source. The rule behind the calls is not given here.

Columns and labels:
[1] = molecular target: T1, Ribosyldihydronicotinamide dehydrogenase [quinone] (Homo sapiens) (UniProt P16083); test: (§1) Displacement of (S)-N4-(2-(4-(4-(4-methyl-3-(4-(pyridin-3-yl)pyrimidin-2-ylamino)phenylcarbamoyl)benzyl)piperazin-1-yl)ethyl)-N1-(15-oxo-19-((3aS,4S,6aR)-2-oxohexahydro-1H-thieno[3,4-d]imidazol-4-yl)-4,7,10-trioxa-14-azanonadecyl)-2-(4-(3-(trifluoromethyl)-3H-diazirin-3-yl)benzamido)succinamide from NQO2 in human K562 cell lysate after 1 hr by capture compound based LC/MS analysis; format: cell-free
T1 sequence (whole entry): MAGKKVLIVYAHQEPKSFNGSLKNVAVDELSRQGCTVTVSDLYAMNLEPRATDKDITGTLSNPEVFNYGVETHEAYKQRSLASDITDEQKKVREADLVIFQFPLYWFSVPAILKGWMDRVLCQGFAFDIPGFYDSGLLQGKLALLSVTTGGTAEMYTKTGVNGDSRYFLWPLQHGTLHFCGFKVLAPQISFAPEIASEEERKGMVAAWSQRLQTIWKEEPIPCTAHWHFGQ
How it was run: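 K562 lysate (400 μg, precleared) was preincubated with competitor (final 100 μM) for 30 min at 4 °C. Capture compound (final 5 μM) was added for 1 h at 4 °C, then UV-crosslinked 10 min. Proteins were pulled down on streptavidin beads and trypsin-digested on-bead for 16 h at 37 °C, then analysed by nanoLC-Orbitrap MS/MS. Spectral counts in capture versus competition were compared, with duplicate experiments.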

[2] = molecular target: T1, Ribosyldihydronicotinamide dehydrogenase [quinone] (Homo sapiens); test: as §1, with “lysate at 100 uM” for “lysate”, “Western blot” for “capture compound based LC/MS”; format: cell-free
How it was run: (§2)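 Lysate (400 μg, precleared with streptavidin beads 30 min at 4 °C) in capture buffer was preincubated with competitor (final 100 μM) for 30 min at 4 °C. […] Streptavidin beads were added for 1 h at 4 °C, followed by anti-NQO2 (1:500) Western blot.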

[3] = molecular target: T1, Ribosyldihydronicotinamide dehydrogenase [quinone] (Homo sapiens); test: (§3) Displacement of (S)-N4-(4-(3-(2-((4-carbamimidoylphenylamino)methyl)-1-methyl-N-(pyridin-2-yl)-1H-benzo[d]imidazole-5-carboxamido)propanamido)butyl)-N1-(15-oxo-19-((3aS,4S,6aR)-2-oxohexahydro-1H-thieno[3,4-d]imidazol-4-yl)-4,7,10-trioxa-14-azanonadecyl)-2-(4-(3-(trifluoromethyl)-3H-diazirin-3-yl)benzamido)succinamide from human recombinant NQO2 after 1 hr by silver staining-based SDS PAGE analysis
How it was run: (§4)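 Human recombinant NQO2 (1 μg) was preincubated 30 min at 4 °C with competitor, then capture compound was added at 5 μM final (competitors 100 μM final) and equilibrated 1 h at 4 °C. Samples were UV-irradiated 10 min, pulled down on streptavidin beads and resolved by silver-stained SDS-PAGE.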

[4] = molecular target: T1, Ribosyldihydronicotinamide dehydrogenase [quinone] (Homo sapiens); test: Displacement of (S)-N4-(2-(4-(4-(4-methyl-3-(4-(pyridin-3-yl)pyrimidin-2-ylamino)phenylcarbamoyl)benzyl)piperazin-1-yl)ethyl)-N1-(15-oxo-19-((3aS,4S,6aR)-2-oxohexahydro-1H-thieno[3,4-d]imidazol-4-yl)-4,7,10-trioxa-14-azanonadecyl)-2-(4-(3-(trifluoromethyl)-3H-diazirin-3-yl)benzamido)succinamide from human recombinant NQO2 after 1 hr by silver staining-based SDS PAGE analysis; how it was run: as §4
[5] = molecular target: T1, Ribosyldihydronicotinamide dehydrogenase [quinone] (Homo sapiens); test: as §1, with “HepG2” for “K562”, “lysate at 100 uM” for “lysate”, “Western blot” for “capture compound based LC/MS”; format: cell-free; how it was run: as §2
[6] = molecular target: Prothrombin (Homo sapiens) (UniProt P00734); test: Binding affinity to human recombinant thrombin after 1 hr by Western blot analysis
How it was run: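 Purified human recombinant thrombin (2 μg) incubated with capture compound for 1 h at 4 °C, with or without preincubation with free drug as competitor. Sample UV-irradiated 10 min, captured on streptavidin beads, then analysed by silver-stained SDS-PAGE and by streptavidin-HRP blot to detect covalent biotinylation.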

[7] = Thermal stability of the compound; format: physicochemical
How it was run: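 Capture compound incubated 30 min native at 4 °C or denatured at 80 °C as thermal stress. Biological stress was 30 min in HepG2 lysate at 4 and 37 °C. UV irradiation for 10 and 30 min was checked for a single defined photoproduct.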

[8] = molecular target: Histamine N-methyltransferase (Homo sapiens) (UniProt P50135); test: Binding affinity to HNMT in human K562 cell lysate after 1 hr by capture compound based LC/MS analysis; format: cell-free
Chain of Histamine N-methyltransferase (Homo sapiens) (P50135 whole entry): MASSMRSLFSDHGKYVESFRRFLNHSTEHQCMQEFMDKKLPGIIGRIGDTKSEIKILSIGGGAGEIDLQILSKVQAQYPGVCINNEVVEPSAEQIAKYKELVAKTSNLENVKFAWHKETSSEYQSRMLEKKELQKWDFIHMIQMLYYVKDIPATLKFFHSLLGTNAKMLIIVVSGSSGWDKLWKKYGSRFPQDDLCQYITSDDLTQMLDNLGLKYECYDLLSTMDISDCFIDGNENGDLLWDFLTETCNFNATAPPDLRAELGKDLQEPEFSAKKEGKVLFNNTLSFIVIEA
How it was run: (§5)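 Capture compound MS: 400 μg HepG2 or K562 lysate in capture buffer, precleared with streptavidin beads 30 min at 4 °C. Competition controls preincubated 30 min at 4 °C with free drug (10 μL of 1 mM). Capture compound (10 μL of 50 μM) equilibrated 1 h at 4 °C, UV-irradiated 10 min, streptavidin bead pulldown, on-bead trypsin digestion, nanoLC-MS/MS. Spectral counts compared capture vs competition (t test). HepG2 in quadruplicate, K562 in duplicate.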

[9] = molecular target: Adenosine kinase (Homo sapiens) (UniProt P55263); test: Binding affinity to ADK in human HepG2 cell lysate after 1 hr by capture compound based LC/MS analysis; format: cell-free; how it was run: as §5
Chain of Adenosine kinase (Homo sapiens) (P55263 2-362 limits assumed): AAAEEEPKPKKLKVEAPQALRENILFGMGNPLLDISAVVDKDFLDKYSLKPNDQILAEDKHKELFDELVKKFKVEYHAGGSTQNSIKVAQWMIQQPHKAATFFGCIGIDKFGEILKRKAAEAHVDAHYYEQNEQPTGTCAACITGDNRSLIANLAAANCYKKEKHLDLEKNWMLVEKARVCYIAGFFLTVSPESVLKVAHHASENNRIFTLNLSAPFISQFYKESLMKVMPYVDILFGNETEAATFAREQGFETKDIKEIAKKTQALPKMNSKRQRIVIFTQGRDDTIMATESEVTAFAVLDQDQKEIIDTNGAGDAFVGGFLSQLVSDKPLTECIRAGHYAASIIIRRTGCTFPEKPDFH

[10] = molecular target: T2, Hypoxia up-regulated protein 1 (Homo sapiens) (UniProt Q9Y4L1); test: Binding affinity to HYOU1 in human K562 cell lysate after 1 hr by capture compound based LC/MS analysis; format: cell-free; how it was run: as §5
T2 sequence (whole entry): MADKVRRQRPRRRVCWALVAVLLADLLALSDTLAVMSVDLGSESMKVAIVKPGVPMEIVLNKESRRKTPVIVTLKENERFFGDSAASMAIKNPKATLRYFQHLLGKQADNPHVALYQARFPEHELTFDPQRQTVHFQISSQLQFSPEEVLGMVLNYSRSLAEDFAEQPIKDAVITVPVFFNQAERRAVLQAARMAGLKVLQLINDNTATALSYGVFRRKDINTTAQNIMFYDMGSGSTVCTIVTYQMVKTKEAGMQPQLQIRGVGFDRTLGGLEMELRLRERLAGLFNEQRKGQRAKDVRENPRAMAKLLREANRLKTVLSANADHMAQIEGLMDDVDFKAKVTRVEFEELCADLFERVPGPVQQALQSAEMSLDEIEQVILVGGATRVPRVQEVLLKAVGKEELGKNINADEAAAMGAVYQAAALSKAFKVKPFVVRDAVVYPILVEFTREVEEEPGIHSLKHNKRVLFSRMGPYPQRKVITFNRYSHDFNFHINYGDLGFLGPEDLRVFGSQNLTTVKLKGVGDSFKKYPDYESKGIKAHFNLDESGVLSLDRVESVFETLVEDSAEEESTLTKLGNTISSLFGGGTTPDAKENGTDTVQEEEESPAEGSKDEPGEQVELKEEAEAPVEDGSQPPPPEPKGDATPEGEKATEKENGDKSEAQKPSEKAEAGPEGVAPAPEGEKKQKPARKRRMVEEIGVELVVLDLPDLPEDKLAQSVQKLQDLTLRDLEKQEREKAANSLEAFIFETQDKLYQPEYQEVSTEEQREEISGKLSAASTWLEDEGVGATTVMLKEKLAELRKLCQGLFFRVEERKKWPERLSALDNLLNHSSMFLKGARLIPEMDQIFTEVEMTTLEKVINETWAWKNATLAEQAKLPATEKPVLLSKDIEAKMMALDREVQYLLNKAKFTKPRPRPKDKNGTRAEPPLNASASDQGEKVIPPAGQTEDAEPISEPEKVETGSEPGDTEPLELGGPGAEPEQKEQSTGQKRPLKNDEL

[11] = molecular target: Histamine N-methyltransferase (Homo sapiens) (UniProt P50135); test: Binding affinity to HNMT in human HepG2 cell lysate after 1 hr by capture compound based LC/MS analysis; format: cell-free; how it was run: as §5
[12] = molecular target: Adenosine kinase (Homo sapiens) (UniProt P55263); test: Binding affinity to ADK in human K562 cell lysate after 1 hr by capture compound based LC/MS analysis; format: cell-free; how it was run: as §5
[13] = molecular target: T2, Hypoxia up-regulated protein 1 (Homo sapiens); test: Binding affinity to HYOU1 in human HepG2 cell lysate after 1 hr by capture compound based LC/MS analysis; format: cell-free; how it was run: as §5
[14] = molecular target: Heterogeneous nuclear ribonucleoproteins C1/C2 (Homo sapiens) (UniProt P07910); test: Binding affinity to HNRPC in human HepG2 cell lysate after 1 hr by capture compound based LC/MS analysis; format: cell-free; how it was run: as §5
Chain of Heterogeneous nuclear ribonucleoproteins C1/C2 (Homo sapiens) (P07910 whole entry): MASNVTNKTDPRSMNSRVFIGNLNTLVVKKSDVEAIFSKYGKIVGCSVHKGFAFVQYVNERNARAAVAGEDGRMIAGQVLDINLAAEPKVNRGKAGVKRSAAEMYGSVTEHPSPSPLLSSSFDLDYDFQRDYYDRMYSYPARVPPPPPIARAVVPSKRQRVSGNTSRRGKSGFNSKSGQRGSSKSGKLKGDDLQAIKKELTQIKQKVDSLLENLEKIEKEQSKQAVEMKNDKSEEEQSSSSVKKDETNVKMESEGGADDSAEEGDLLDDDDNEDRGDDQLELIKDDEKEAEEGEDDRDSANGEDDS

[15] = molecular target: Heterogeneous nuclear ribonucleoproteins C1/C2 (Homo sapiens) (UniProt P07910); test: Binding affinity to HNRPC in human K562 cell lysate after 1 hr by capture compound based LC/MS analysis; format: cell-free; how it was run: as §5
[16] = molecular target: T3, Ribosyldihydronicotinamide dehydrogenase [quinone] (Homo sapiens, UniProt P16083); test: Competitive inhibition of human recombinant NQO2-mediated mitomycin C metabolism using NADH as cosubstrate incubated for 5 mins prior to NADH addition measured after 30 mins by Michaelis-Menten plot analysis
T3 sequence (P16083 whole entry): T1 sequence (whole entry)
How it was run: (§6)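 NQO2 (0.5 μM) with mitomycin C (50 μM) and four inhibitor concentrations in 100 mM potassium phosphate pH 5.8, 5 min at room temperature. Increasing NADH was then added and A340 followed for 30 min at rt. Ki from Lineweaver–Burk, IC50 from competitive Michaelis–Menten kinetics. Two experiments, duplicate points each.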

[17] = molecular target: T3, Ribosyldihydronicotinamide dehydrogenase [quinone]; test: Inhibition of human recombinant NQO2-mediated mitomycin C metabolism using NADH as cosubstrate incubated for 5 mins prior to NADH addition measured after 30 mins by spectrophotometric analysis; how it was run: as §6
[18] = molecular target: T3, Ribosyldihydronicotinamide dehydrogenase [quinone]; test: as §3, with “densitometric” for “silver staining-based SDS PAGE”
[19] = Inhibition of human alpha thrombin using Boc-Val-Pro-Arg-AMC as substrate after 2 hrs by fluorometric analysis
How it was run: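 Human α-thrombin at 5.5 ng/mL final with Boc-Val-Pro-Arg-AMC (15 μM) in 50 mM Tris pH 7.5, 150 mM NaCl, 0.05% Tween 20. Compound tested as 16 two-fold dilutions in DMSO, 2.5 mM to 75 nM. Incubated 2 h at room temperature; fluorescence read at ex 355, em 460 nm for percent inhibition.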

[20] = molecular target: Vacuolar protein sorting-associated protein 35 (Homo sapiens) (UniProt Q96QK1); test: (§7) Displacement of 2-((R)-1-cyclohexyl-2-oxo-2-((S)-2-(4-(N-((S)-6,9,25-trioxo-29-((3aS,4S,6aR)-2-oxohexahydro-1H-thieno[3,4-d]imidazol-4-yl)-8-(4-(3-(trifluoromethyl)-3H-diazirin-3-yl)benzamido)-14,17,20-trioxa-5,10,24-triazanonacosyl)carbamimidoyl)benzylcarbamoyl)azetidin-1-yl)ethylamino)acetic acid from VPS35 in human HepG2 cell lysate after 1 hr by capture compound based LC/MS analysis; format: cell-free; how it was run: as §5
[21] = molecular target: T4, Leucine-rich repeat-containing protein 59 (Homo sapiens) (UniProt Q96AG4); test: as §7, with “LRC59” for “VPS35”; format: cell-free; how it was run: as §5
T4 sequence (whole entry): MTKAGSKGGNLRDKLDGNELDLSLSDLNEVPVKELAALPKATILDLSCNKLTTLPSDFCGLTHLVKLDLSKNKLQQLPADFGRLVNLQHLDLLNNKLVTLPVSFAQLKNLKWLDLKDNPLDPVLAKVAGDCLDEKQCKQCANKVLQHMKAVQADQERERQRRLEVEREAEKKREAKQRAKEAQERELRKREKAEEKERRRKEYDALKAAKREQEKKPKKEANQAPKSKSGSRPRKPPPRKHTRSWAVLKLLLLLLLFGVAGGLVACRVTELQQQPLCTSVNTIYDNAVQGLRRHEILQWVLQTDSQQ

Activity [1]: Active
Activity [2]: Active
Activity [3]: Active
Activity [4]: Active
Activity [5]: Active
Compound: Cc1ccc(NC(=O)c2ccc(CN3CCN(C)CC3)cc2)cc1Nc1nccc(-c2cccnc2)n1

Activity [6]: Active
Stability [7]: Stable
Compound: N=C(N)c1ccc(CNC(=O)[C@@H]2CCN2C(=O)[C@H](NCC(=O)NCCCCNC(=O)C[C@H](NC(=O)c2ccc(C3(C(F)(F)F)N=N3)cc2)C(=O)NCCCOCCOCCOCCCNC(=O)CCCC[C@@H]2SC[C@@H]3NC(=O)N[C@@H]32)C2CCCCC2)cc1

Activity [8]: inactive
Activity [9]: Active
Activity [10]: inactive
Activity [11]: Active
Activity [6]: inactive
Activity [12]: inactive
Stability [7]: Stable
Activity [13]: Active
Activity [14]: Active
Activity [15]: inactive
Compound: Cn1c(CNc2ccc(C(=N)NCCCCNC(=O)C[C@H](NC(=O)c3ccc(C4(C(F)(F)F)N=N4)cc3)C(=O)NCCCOCCOCCOCCCNC(=O)CCCC[C@@H]3SC[C@@H]4NC(=O)N[C@@H]43)cc2)nc2cc(C(=O)N(CCC(=O)O)c3ccccn3)ccc21

pIC50 [16]: 6.10
pKi [17]: 6.05
pIC50 [18]: 5.82
pIC50 [19]: 8.92
Compound: CCOC(=O)CCN(C(=O)c1ccc2c(c1)nc(CNc1ccc(C(=N)N)cc1)n2C)c1ccccn1 [DABIGATRAN ETHYL ESTER]

Activity [20]: Active
Activity [21]: Active
Compound: N=C(N)c1ccc(CNC(=O)[C@@H]2CCN2C(=O)[C@H](NCC(=O)O)C2CCCCC2)cc1

pIC50 [16]: < 5.00
pKi [17]: 4.15
pIC50 [18]: 4.96
Compound: [H]/N=C(/N)c1ccc(NCc2nc3cc(C(=O)N(CCC(=O)O)c4ccccn4)ccc3n2C)cc1 [DABIGATRAN]
